Published values gathered from unrelated publications.
Read-out: microbial growth

O=C1NC(=S)S/C1=C\c1ccc(-c2ccc(N(c3ccccc3)c3ccccc3)cc2)c2ccccc12  MIC (Streptococcus mutans; broth dilution; ATCC25175): 1000 µg/mL
CCCCCCC/C=C/C(=O)N1C(=O)/C(=C(/C)O)C(=O)C1CO (stereo not drawn)  MIC (Stenotrophomonas maltophilia; ATCC13637): > 200 µg/mL
CO[C@@H](C(N)=O)[C@H](NC(=O)c1ccc(NC(=O)c2ccc(C#N)cc2)cc1)C(=O)Nc1ccc(C(=O)Nc2ccc(C(=O)Nc3ccc(C(=O)O)cc3)c(O)c2OC(C)C)cc1  MIC (Klebsiella aerogenes; DSM30053): 2 µg/mL
Cc1ncc([N+](=O)[O-])n1CCO  MIC (Bifidobacterium; agar dilution; 48 h): > 16 µg/mL
O=C(O)c1cn(C2CC2)c2cc(N3CCNCC3)c(F)cc2c1=O  MIC (Klebsiella aerogenes; DSM30053): 0.125 µg/mL
O=C1NC(=S)S/C1=C\c1ccc(-c2ccc(N(c3ccccc3)c3ccccc3)cc2)cc1  MIC (Streptococcus pyogenes; broth dilution; ATCC19615): 1000 µg/mL
CCCCCCC/C=C/C(=O)N1C(=O)/C(=C(\O)c2ccncc2)C(=O)C1CC(C)C (stereo not drawn)  MIC (Stenotrophomonas maltophilia; ATCC13637): 200 µg/mL
O=C1NC(=S)N/C1=C\c1c2ccccc2c(-c2ccc(N(c3ccccc3)c3ccccc3)cc2)c2ccccc12  MIC (Streptococcus mutans; broth dilution; ATCC25175): > 1000 µg/mL
CCc1cc(Nc2cc(=O)n(CCCCO)c(=O)[nH]2)ccc1C  MIC (Bifidobacterium; agar dilution; 48 h): > 32 µg/mL
CC(C)Oc1c(NC(=O)c2ccc(NC(=O)[C@H](CC(N)=O)NC(=O)c3ccc(NC(=O)c4ccc(C#N)s4)cc3)cc2)ccc(C(=O)Nc2ccc(C(=O)O)cc2)c1O  MIC (Klebsiella aerogenes; DSM30053): 0.25 µg/mL
CNC(=O)c1cc(Oc2ccc(NC(=O)Nc3ccc(Cl)c(C(F)(F)F)c3)cc2)ccn1  MIC (Klebsiella aerogenes; DSM30053): > 100 µM
O=C1NC(=S)S/C1=C\c1c2ccccc2c(-c2ccc(N(c3ccccc3)c3ccccc3)cc2)c2ccccc12  MIC (Streptococcus pyogenes; broth dilution; ATCC19615): > 1000 µg/mL
CCCCCCC/C=C/C(=O)N1C(=O)/C(=C(/C)O)C(=O)C1CCCCN (stereo not drawn)  MIC (Stenotrophomonas maltophilia; ATCC13637): > 200 µg/mL
O=C1NC(=S)N/C1=C\c1ccc(-c2ccc(N(c3ccccc3)c3ccccc3)cc2)c2ccccc12  MIC (Streptococcus mutans; broth dilution; ATCC25175): > 1000 µg/mL
CCCCCCC/C=C/C(=O)N1CC(=O)/C(=C(\C)O)C1=O  MIC (Stenotrophomonas maltophilia; ATCC13637): 100 µg/mL
